{"source": "paper PMC4544744", "about": "(Nature chemical biology, 2015)", "key": {"Dcs1p WT (H268N) [1]": {"molecular_target": "T1, Dcs1p WT (H268N) (Saccharomyces cerevisiae, UniProt Q06151, H268N)", "T1 sequence (Q06151 whole entry H268N)": "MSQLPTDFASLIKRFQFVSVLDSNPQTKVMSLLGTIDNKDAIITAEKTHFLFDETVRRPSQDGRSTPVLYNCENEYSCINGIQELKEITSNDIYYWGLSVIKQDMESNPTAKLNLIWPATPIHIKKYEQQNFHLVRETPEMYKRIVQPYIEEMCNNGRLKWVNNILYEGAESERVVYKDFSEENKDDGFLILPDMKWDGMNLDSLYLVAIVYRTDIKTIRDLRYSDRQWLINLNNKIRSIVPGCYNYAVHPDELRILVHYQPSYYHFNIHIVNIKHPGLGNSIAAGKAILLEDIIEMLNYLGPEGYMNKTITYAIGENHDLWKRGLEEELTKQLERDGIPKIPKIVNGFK", "assay": "NMR titration", "parameters": "species or system S. cerevisiae", "conditions": "Kd open site (second binding event), determined using NMR", "summary_of_the_method": "(§1)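 Deuterated, Ile/Met methyl-labelled Dcs1p (H268N), 0.25 mM dimer in D2O buffer pH 8.0 at 27°C. Methyl-TROSY spectra recorded during stepwise m7GpppG addition, up to 20 molar equivalents (5 mM). Peak positions and intensities from all titration points fitted simultaneously to a sequential two-site binding model. Kd given as mean ± s.d. from Monte Carlo simulations varying data within their errors.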"}, "Dcs1p Y94A": {"system": "Dcs1p Y94A", "assay": "31P NMR degradation", "format": "biochemical, S. cerevisiae", "conditions": "Y94A enzyme; 31P NMR time series, 14 h", "summary_of_the_method": "(§2)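 Recombinant S. cerevisiae Dcs1p, expressed in E. coli BL21(DE3) codon plus and purified by Ni-NTA, TEV tag cleavage and size exclusion into 25 mM Hepes pH 8.0, 25 mM NaCl made in 100% D2O. 0.5 mM m7GpppG mixed with 50 nM enzyme at 27°C. Successive 31P spectra recorded over several hours, following substrate conversion to m7GMP and GDP.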"}, "Dcs1p WT (H268N) [2]": {"molecular_target": "T1, Dcs1p WT (H268N)", "assay": "Longitudinal exchange NMR, domain flipping motions", "parameters": "species or system S. cerevisiae", "summary_of_the_method": "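Methyl-TROSY longitudinal exchange spectra recorded with m7GpppG at 1:1, 1:2.5, 1:5 and 1:20 molar ratios. Mixing times 3–1000 ms. Rates fitted from auto- and cross-peak intensities versus mixing time.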"}, "Dcs1p K126A (H268N) [3]": {"molecular_target": "T2, Dcs1p K126A (H268N) (Saccharomyces cerevisiae, UniProt Q06151, H268N/K126A)", "T2 sequence (Q06151 whole entry K126A/H268N, the tested form may be a part)": "as the sequence (Q06151 whole entry H268N) above, with K126A counted along it", "assay": "ITC", "format": "binding, S. cerevisiae", "summary_of_the_method": "(§3)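 Recombinant yeast Dcs1p carrying H268N, full length or C-terminal domain, purified by Ni-NTA, TEV cleavage and size exclusion. ITC at 25°C: m7GpppG or m7GMP injected into 0.5 mM enzyme solution.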"}, "Dcs1p K126A [4]": {"system": "Dcs1p K126A", "assay": "Longitudinal exchange NMR, domain flipping motions", "parameters": "species or system S. cerevisiae"}, "Dcs1p K126A [5]": {"system": "Dcs1p K126A", "assay": "31P NMR degradation", "format": "biochemical, S. cerevisiae", "conditions": "high substrate excess"}, "WT Dcs1p": {"system": "WT Dcs1p", "assay": "31P NMR degradation", "format": "biochemical, S. cerevisiae", "summary_of_the_method": "as §2"}, "Dcs1p K126A (H268N) [6]": {"molecular_target": "T2, Dcs1p K126A (H268N)", "assay": "NMR titration", "parameters": "species or system S. cerevisiae", "conditions": "Kd open site (second binding event), determined using NMR", "summary_of_the_method": "as §1"}, "Dcs1p WT (H268N) [7]": {"molecular_target": "T1, Dcs1p WT (H268N)", "assay": "Methyl NMR spectra, formation of asymmetric conformation", "parameters": "species or system S. cerevisiae"}, "[8]": {"molecular_target": "Dcs1p WT (H268N), full length (Saccharomyces cerevisiae, UniProt Q06151, H268N)", "sequence (Q06151 whole entry H268N)": "as the sequence (Q06151 whole entry H268N) above", "assay": "ITC", "format": "binding, S. cerevisiae", "summary_of_the_method": "as §3"}, "DcpS": {"system": "DcpS", "conditions": "cited from earlier work"}}, "note": "Where “and” joins values, the source holds several entries; their conditions need not be identical. Equal entries are not always repeated.", "data": [{"smiles": "C[n+]1cn([C@@H]2O[C@H](COP(=O)([O-])OP(=O)(O)OP(=O)(O)OC[C@H]3O[C@@H](n4cnc5c(=O)[nH]c(N)nc54)[C@H](O)[C@@H]3O)[C@@H](O)[C@H]2O)c2nc(N)[nH]c(=O)c21", "note": "[m7GpppG]", "values": [{"measurement": "Kd", "setting": "Dcs1p WT (H268N) [1]", "value": 105, "unit": "µM"}, {"measurement": "enzymatic turnover / hydrolysis", "setting": "Dcs1p Y94A", "value": "did not detect enzymatic turnover"}, {"measurement": "domain flipping (exchange) rate", "setting": "Dcs1p WT (H268N) [2]; 20-fold excess of substrate over dimeric enzyme, inactive H268N", "value": "35.4 (± 4.8) s^−1 and 35.4 s^−1"}, {"measurement": "Flipping rate", "setting": "Dcs1p WT (H268N) [2]; low substrate excess", "value": 8, "unit": "Hz"}, {"measurement": "Kd", "setting": "Dcs1p K126A (H268N) [3]", "value": 0.24, "unit": "µM"}, {"measurement": "Flipping rate", "setting": "Dcs1p K126A [4]; K126A (H268N), under high and low substrate excess", "value": "< 1 Hz under high and low substrate excess"}, {"measurement": "domain flipping rate", "setting": "Dcs1p K126A [4]; K126A, substrate excess, based on detection limit of the experiment", "value": "less than 1 s^−1"}, {"measurement": "Turnover rate (kcat)", "setting": "Dcs1p K126A [5]", "value": "0.48 s^−1 under high substrate excess"}, {"measurement": "Turnover rate (kcat)", "setting": "WT Dcs1p; high substrate excess, 0.5 mM substrate, 50 nM enzyme, 27°C", "value": "0.27 s^−1 under high substrate excess"}, {"measurement": "Kd", "setting": "Dcs1p K126A (H268N) [6]", "value": 196, "unit": "µM"}]}, {"smiles": "Nc1nc2c(ncn2[C@@H]2O[C@H](COP(=O)(O)OP(=O)(O)OP(=O)(O)OC[C@H]3O[C@@H](n4cnc5c(=O)[nH]c(N)nc54)[C@H](O)[C@@H]3O)[C@@H](O)[C@H]2O)c(=O)[nH]1", "note": "[GpppG]", "values": [{"measurement": "enzymatic turnover / hydrolysis", "setting": "WT Dcs1p; WT enzyme, 31P NMR time series, 14 h", "value": "did not detect enzymatic turnover"}, {"measurement": "formation of asymmetric conformation", "setting": "Dcs1p WT (H268N) [7]", "value": "observed no resonances corresponding to the asymmetric conformation"}]}, {"smiles": "C[n+]1cn([C@@H]2O[C@H](COP(=O)([O-])O)[C@@H](O)[C@H]2O)c2nc(N)[nH]c(=O)c21", "note": "[m7GMP, m^7G monophosphate]", "values": [{"measurement": "Kd", "setting": "[8]; Kd (single-step binding, closed binding site), ITC, DcpS H268N", "value": "1.1 ± 0.6", "unit": "µM"}, {"measurement": "factor weaker interaction with closed binding site than the substrate", "setting": "[8]; product vs substrate", "value": 4}, {"measurement": "interaction with the second, open binding site", "setting": "[8]; using ITC and NMR", "value": "not able to detect an interaction"}, {"measurement": "formation of asymmetric conformation", "setting": "Dcs1p WT (H268N) [7]", "value": "preserves the asymmetric form of the complex"}]}, {"smiles": "C[n+]1cn([C@@H]2O[C@H](COP(=O)(O)OP(=O)(O)O)[C@@H](O)[C@H]2O)c2nc(N)[nH]c(=O)c21", "note": "[m^7GDP, 7-methylguanosine diphosphate]", "values": [{"measurement": "hydrolysis", "setting": "DcpS", "value": "not hydrolysed efficiently"}]}]}
